Experimental findings from the EternaBench riboswitch data are described below.

The series relates to MS2 coat protein. In words: apparent Kd, MS2 coat protein; higher = weaker binding; RNA-MaP array; FMN 200 µM where present. In a few lines:
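In 100 mM Tris-HCl pH 7.5, 80 mM KCl, 4 mM MgCl2, BSA, DTT, yeast tRNA and Tween-20, SNAP-549-labelled MS2 coat protein was titrated from 0.7 or 1.5 nM, doubling to 3 µM, over designs transcribed by stalled E. coli RNA polymerase on Illumina sequencing-chip clusters. This was done first without ligand, then with ligand held constant. After green signal was normalised to red-channel RNA signal and control-cluster median Fmax, the apparent Kd was taken as the median of filtered per-cluster binding-curve fits.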

Setting [1] is: designed as: ON switch for flavin mononucleotide, no ligand.
Setting [2] is: ligand present: flavin mononucleotide, designed as: ON switch for flavin mononucleotide.
The mark [3] stands for this setting: designed as: OFF switch for flavin mononucleotide, no ligand.
Setting [4] is: ligand present: flavin mononucleotide, designed as: OFF switch for flavin mononucleotide.

As a reminder, the apparent Kd is the concentration giving half-maximal binding under the conditions of the assay. For the sequence “UGGUACUAGGGAGGAUAUGGGAAGAUACAUGAGGAUCACCCAUGUUUAAGAAUGCCGAGAGGCAGCUAGAAGGCCCUAGUACCU”, the “apparent Kd” value by setting is: under setting [1], 675 nM; under setting [2], 24.7 nM.

For “CCGGCUUAGGAGGAUAUGGGAGUCGAUAGACACCCAGAAGGCCUAACAUGAGGAUCACCCAUGUGUCCUACCGG”, the “apparent Kd” value under setting [3] is 23.4 nM and the “apparent Kd” value under setting [4] worked out at 109 nM.

For “GGACAUGUCGUUUACAUGAGGAUCACCCAUGUCGAUGGACAUGAGGAUAUCGAUACAAAUUGUAUCGAGAAGGCAUGCAUGUCC”, the “apparent Kd” value by setting is: under setting [1], 40.8 nM; under setting [2], 18.5 nM.

For “GAAAAGGUAGGAUAUACGAAAAAAAAGGGUAGAAAAAAAAAACAUGAGGAUCACCCAUGUAGAAGGACCAAAAG”, the “apparent Kd” value under setting [3] came out at 39.6 nM and the “apparent Kd” value under setting [4] is 93.2 nM.

Regarding “UCGACGAAAGUCGAACGAUGUAGCAGAAGGACAUGAGGAUCACCCAUGUCAGCUGUAACAGCCAUGUAGGAUAUGCUACAUCGG”, the “apparent Kd” value runs as follows: under setting [3], 4.43 nM; under setting [4], 5.37 nM.

As for “AGUGUCAUCGAGAAGGCCUCAACAUGAGGAUCACCCAUGUUGCAAAAUGGGAGGAUAUCGAAAAUACAGCUACGUUUCGUAGCA”, the “apparent Kd” value is, setting by setting: under setting [1], 21.9 nM; under setting [2], 5.3 nM.

On to “CCUAAGGACACAGGAUAUAGCGCGGUGGCUGGGCUCCAACGGCGAGCGACGCUAGAAGGGUGACCACAUGAGGAUCACCCAUGU”, for which the “apparent Kd” value runs as follows: under setting [1], 517 nM; under setting [2], 122 nM.

As for “CUCCUACAUGAGGAUCACCCAUGUCAGGAUAUCUCAGUGGCACCUAAAGGCGCCACCCAGAGAAGGGACGUGCA”, the “apparent Kd” value runs as follows: under setting [3], 11.6 nM; under setting [4], 14.8 nM.

Consider “UCAUUAUAAAUCCAUCAUAACUACAUGAGGAUCACCCAUGUGCAGGAUAUCGAUUUUUUAACUUUCGAGAAGGGCAAUUACAGA”, for which the “apparent Kd” value by setting is: under setting [3], 37.6 nM; under setting [4], 96.1 nM.

As for “ACGUUUUAUGCAGGAUAUUGACUUAUAUUUAAACAAGAAGGGCAUUACAUGAGGAUCACCCAUGUUAUCAUGGUAUUUAAGUUC”, the “apparent Kd” value runs as follows: under setting [3], 40 nM; under setting [4], 60.4 nM.

Consider “UUUGUUUAUGUGAGGAUAUACUGUUUGUUUUGUUUGUAGAAGGUACAUGAGGAUCACCCAUGUUUUGUAUUUAU”, for which the “apparent Kd” value was determined as 21.5 nM under setting [3] and 18.8 nM under setting [4].

In the case of “UUAUGUGUUGUAGGAUAUCAUUAGAUUUGUAAUUUAAUUGUAAUUUACAUAUGAGAAGGACAUUUACAUGAGGAUCACCCAUGU”, the “apparent Kd” value was 12.5 nM under setting [3] and 9.6 nM under setting [4].

In the case of “GGGAGACAUGAGGAUCACCCAUGUGAAAACGUGCGAGGAUAUGUAUGGAAACCAUACUGUACAGAAGGCGUUUGUC”, the “apparent Kd” value runs as follows: under setting [1], 50.2 nM; under setting [2], 47.7 nM.

Turning to “UGUUACUAGUAAGGAUAUACUAGCGAUAAGCUAGUAGAAGGUACAGUCUUUUGUAUAACAUGUUUACAUGAGGAUCACCCAUGU”, the “apparent Kd” value reads like this: under setting [1], 10.6 nM; under setting [2], 8.02 nM.

“UCGUGGUCAGGAUAUACAUGAGGAUCACCCAUGUAAAAGAGCAUUAAGGAGAGACUACGUAGAAGGGACAAAUU”: the “apparent Kd” value by setting is: under setting [3], 51.6 nM; under setting [4], 47.2 nM.

Turning to “AAUAAACUCACAGGAUAUAGCAUCGUCGUUGCGAACUUAGCGACGACGAUGCUAGAAGGGUGUAUACAUGAGGAUCACCCAUGU”, the “apparent Kd” value reads like this: under setting [1], 23 nM; under setting [2], 11.2 nM.

Consider “GUUCUUCCUGUAAGGAUAUCCAUGUGUCAGUUUAUGGAGAAGGUACAUGAGGAUCACCCAUGUCACCCGCGUUA”, for which the “apparent Kd” value is, setting by setting: under setting [3], 18.4 nM; under setting [4], 51.2 nM.

“UUGCCUCAGAACAUGAGGAUCACCCAUGUGCUGCGGGCAACGUAGGAUAUGACGGUAUGAUACCGUCAGAAGGAUGAUGGUACC”: the “apparent Kd” value reads like this: under setting [1], 5.62 nM; under setting [2], 5.25 nM.

In the case of “UUUCCCUGUGUGAGGAUAUACUUGUUUGGGUUUUUGUAGAAGGCACAUGAGGAUCACCCAUGUAUUUUGUCGUG”, the “apparent Kd” value is, setting by setting: under setting [3], 43.1 nM; under setting [4], 111 nM.

For “GUGCUCGUGUGAGGAUAUGCUUCCGUUUCGGCUGCAGAAGGUACUAUUAUACAUGAGGAUCACCCAUGUCGCUUUUCUCCGGUG”, the “apparent Kd” value is, setting by setting: under setting [1], 26.6 nM; under setting [2], 27.5 nM.

Consider “GAGAGCCGAGGAUAUACAUGAGGAUCACCCAUGUAAAAAAAAAAAAAAAAAAAAUCAUGUAGAAGGCGGCUUUC”, for which the “apparent Kd” value amounted to 122 nM under setting [3] and 89.8 nM under setting [4].

Consider “ACCUUACUGGUCAGGAUAUACAGUCUUUGGUGUGUGUAGAAGGGACAUGAGGAUCACCCAUGUAGGUUGCAUUA”, for which the “apparent Kd” value reads like this: under setting [3], 164 nM; under setting [4], 172 nM.

On to “GAGGCACAUGAGGAUCACCCAUGUGGGUAGAACAUAGGAUAUCACCAACAAAUUACCCGGUGAGAAGGAUGAUGCC”, for which the “apparent Kd” value was 234 nM under setting [1] and 57.4 nM under setting [2].

For “GGAUAGGACAGAGGAUAUACGUGCUAGAGAUACUAGCAAAAUUUCCUCACAUGAGGAUCACCCAUGUAGAAGGCUGUCCUAUCA”, the “apparent Kd” value by setting is: under setting [3], 16.7 nM; under setting [4], 380 nM.

Consider “GCGUUGUACGAGAAGGCCAAUACAUGAGGAUCACCCAUGUAAAGUUGUAAUGGAGGAUAUCGAACACAUUCAAUAAUGCAACGC”, for which the “apparent Kd” value under setting [3] stood at 8.29 nM and the “apparent Kd” value under setting [4] was 5.66 nM.

“CGGGAGUCAGGAUAUACGAACAUGUCGCCAGAUGUCAUGGUACAUGAGGAUCACCCAUGUAGAAGGGAGGCGGU”: the “apparent Kd” value under setting [3] amounted to 50.6 nM and the “apparent Kd” value under setting [4] came to 30.5 nM.

For the sequence “UCUACGCGAAUCCAGAUGGAUAGCACAUGAGGAUCACCCAUGUAGGAUAUGCUACACAAAGUGUAGCAGAAGGACAAGCGUAGA”, the “apparent Kd” value reads like this: under setting [3], 28.3 nM; under setting [4], 32.3 nM.

For the sequence “CUUUUGUGAGGAUAUCAGUAGUAAAAAAUUAAAAUUACUACUGAGAAGGCACAUGAGGAUCACCCAUGUUCCUC”, the “apparent Kd” value turned out to be 40.1 nM under setting [3] and 284 nM under setting [4].

Regarding “ACGAAACAUGAGGAUCACCCAUGUGAGGAUAUGUAAAUAGUAAACAAAUAAGAAAUAAACAGAAGGCACACAGG”, the “apparent Kd” value under setting [3] was found to be 32.9 nM and the “apparent Kd” value under setting [4] came out at 67 nM.

As for “UGUCGGAGCAGAGGAUAUUACAUGAGGAUCACCCAUGUAUGAACCAAUAGCUGGAAACAUCAAUGUAAGAAGGCUGCUCCGACA”, the “apparent Kd” value amounted to 10.2 nM under setting [3] and 72.5 nM under setting [4].

“UUGGACGUCGUAGGAUAUGUAGGAUAUUCCUACAUGAGGAUCACCCAUGUUGAAAUGGAAGAAGGACAGAAGGACGAUGUCCAU”: the “apparent Kd” value under setting [1] was 56.9 nM and the “apparent Kd” value under setting [2] is 11.8 nM.

Turning to “ACUCGUGGACAGAAGGCGACAUGAGGAUCACCCAUGUUGGCUCGGGUAUGACCAAUCCGCAUGAUCGAGGAUAUGUCUGCGGGC”, the “apparent Kd” value is, setting by setting: under setting [3], 326 nM; under setting [4], 16.1 nM.

For the sequence “UUUGCAUUCCGAGGAUAUUCAUAUAAUGACUACACAUGAGGAUCACCCAUGUGGCGAUAGCCUAGGGAGAAGGCGGUUUGCUUU”, the “apparent Kd” value reads like this: under setting [1], 20.3 nM; under setting [2], 17.8 nM.

Consider “AAGUAGAUCCGAGGAUAUACAAACCGGAAACGGUACAUGAGGAUCACCCAUGUAGAAGGCGGAUCUACAGGUACUAAAGUACCA”, for which the “apparent Kd” value by setting is: under setting [3], 5.33 nM; under setting [4], 8.68 nM.

Turning to “AAUAUAAAGAGCUGGUAACUCAAAACAUGAGGAUCACCCAUGUAGGAUAUCAGCACGAUAAGUGCUGAGAAGGACAUCCAGCUC”, the “apparent Kd” value is, setting by setting: under setting [3], 16.5 nM; under setting [4], 17.2 nM.

Turning to “UGGAUAGGAAAAUUUGUCCAUUGUACAGAAGGCCAACAUGAGGAUCACCCAUGUAAGAAAAGGAUGGAGGAUAUGUAUAGGGCC”, the “apparent Kd” value was determined as 64.5 nM under setting [1] and 20.9 nM under setting [2].

For the sequence “CAGCAAUGUAAGAAGGCUGCUCCGAUAAGGAGCAGAGGAUAUUACAUGAGGAUCACCCAUGUAUGAACCAAUAGCUGAAAUAAA”, the “apparent Kd” value worked out at 8.78 nM under setting [3] and 94.2 nM under setting [4].

For the sequence “GAUAAGGGAGGAUAUACGGAACGGUUUAUGCUCAGUGAGGCACAUGAGGAUCACCCAUGUAGAAGGCCCGACAG”, the “apparent Kd” value reads like this: under setting [3], 28.2 nM; under setting [4], 120 nM.

For “ACUGAGGACACAGGAUAUCCGGUUAGGGUAAUCGGAGAAGGGUGACGGCAUGUAGGAAGUCACAUGAGGAUCACCCAUGUGAGA”, the “apparent Kd” value reads like this: under setting [1], 182 nM; under setting [2], 83.5 nM.

Take “UUGAUUAUACAAGGAUAUCAAUUGUAUACAAGUCUUACAUGAGGAUCACCCAUGUUAAAUUUUUUUGAGAAGGUGUGUUUUCAG”: the “apparent Kd” value reads like this: under setting [1], 32.2 nM; under setting [2], 29.5 nM.

For “UGGUACAUGGGAGGAUAUGGGAAGAUACAUGAGGAUCACCCAUGUUUAAGAAUGCCGAGAGGCAACUAGAAGGCCCAUGUACCU”, the “apparent Kd” value runs as follows: under setting [1], 1090 nM; under setting [2], 45.8 nM.

“GCUGUCGCAUGAGGAUAUGGUCAGGUUUCCUGACCAGAAGGCAUGUCAAUAGACAUGAGGAUCACCCAUGUAGUAAAGACAGCA”: the “apparent Kd” value by setting is: under setting [1], 447 nM; under setting [2], 36.4 nM.

With “GGUAGAGAGCAGGAUAUCUUGGGUAAGUAUUGUAGAGAAGGGCUCACAUGAGGAUCACCCAUGUGGUCCAAGAU”, the “apparent Kd” value under setting [3] amounted to 13.9 nM and the “apparent Kd” value under setting [4] worked out at 29.8 nM.

On to “UGGAUCAUCGGAGGAUAUCAUGUAGAUACAUGAGGAUCACCCAUGUCGUACGAGAGUACGGAGAUUGAGAAGGCCGAUGAUCCU”, for which the “apparent Kd” value runs as follows: under setting [1], 31.6 nM; under setting [2], 14.8 nM.

In the case of “GGAUAUGACAGAGGAUAUACGUGCUAGAGAUACUAGCAAAAUUUCCUCACAUGAGGAUCACCCAUGUAGAAGGCUGUCCUAUCG”, the “apparent Kd” value by setting is: under setting [3], 16.3 nM; under setting [4], 275 nM.

On to “GCUAGUAUUGCAGGAUAUUGAGAAUAAUUAUUACAAGAAGGGCAUAACAUGAGGAUCACCCAUGUAUUCCUUAGUGAUACUAGC”, for which the “apparent Kd” value is, setting by setting: under setting [3], 6.24 nM; under setting [4], 6.07 nM.

For the sequence “UGUUGUAUUACAGGAUAUCUAUUAGUUUUUUUUAGAGAAGGGUAUUCACAUGAGGAUCACCCAUGUAUAUACGAGGAAGUUGUG”, the “apparent Kd” value came out at 50.2 nM under setting [1] and 51.7 nM under setting [2].

Consider “AGGAAGUGCCAGAAGGCUCCUGGAAUCCUAGGGAGAGGAUAUGGCACAUGAGGAUCACCCAUGUGGUAGAUCUGUUUCGAAGUG”, for which the “apparent Kd” value reads like this: under setting [3], 93.4 nM; under setting [4], 31.1 nM.
